Assay results published in paper PMC5060010 (ACS chemical biology, 2013).

Columns and labels:
[1] = biological target: mu-delta heteromer (Homo sapiens, UniProt P35372+P41143); assay: immunocytochemical trafficking; type: cell-based; conditions: ligand 1 μM, 30 minutes at 37°C, HEK-293 cells with FL-mu and HA-delta
[2] = biological target: mu/delta opioid receptors (Homo sapiens, UniProt P35372+P41143); type: cell-based; conditions: mu/delta HEK-293 cells
Procedure, shortened: (§1)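 Calcium release measured in HEK-293 cells stably expressing mu, or both mu and delta, opioid receptors. The dual-transfected cells came from an outside lab, and cDNA for the chimeric Gα subunit Δ6-Gαqi4-myr was used. Signal was read as fluorescence in relative fluorescence units, giving EC50 and ΔRFU. Where a mu agonist and a delta antagonist were combined, they were co-administered at equimolar levels rather than given as a pretreatment.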

[3] = biological target: mu opioid receptors (Homo sapiens, UniProt P35372); type: cell-based; conditions: mu HEK-293 cells
Procedure, shortened: as §1

[4] = cited from earlier work
[5] = cited from earlier work; remark: listed apart in the source

Sequence of mu/delta opioid receptors (P35372 whole entry): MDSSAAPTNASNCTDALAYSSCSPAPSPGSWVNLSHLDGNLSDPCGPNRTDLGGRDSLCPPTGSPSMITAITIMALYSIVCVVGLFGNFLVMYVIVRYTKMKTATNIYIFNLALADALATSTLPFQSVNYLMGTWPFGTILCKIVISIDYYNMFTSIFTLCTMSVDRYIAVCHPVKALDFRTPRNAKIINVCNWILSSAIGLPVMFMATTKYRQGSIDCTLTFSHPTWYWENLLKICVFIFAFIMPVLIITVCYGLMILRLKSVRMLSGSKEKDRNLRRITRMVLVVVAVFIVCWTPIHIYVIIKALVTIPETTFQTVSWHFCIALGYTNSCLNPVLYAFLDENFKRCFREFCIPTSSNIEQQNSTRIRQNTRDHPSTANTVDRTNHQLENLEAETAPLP
Sequence of mu/delta opioid receptors (P41143 whole entry): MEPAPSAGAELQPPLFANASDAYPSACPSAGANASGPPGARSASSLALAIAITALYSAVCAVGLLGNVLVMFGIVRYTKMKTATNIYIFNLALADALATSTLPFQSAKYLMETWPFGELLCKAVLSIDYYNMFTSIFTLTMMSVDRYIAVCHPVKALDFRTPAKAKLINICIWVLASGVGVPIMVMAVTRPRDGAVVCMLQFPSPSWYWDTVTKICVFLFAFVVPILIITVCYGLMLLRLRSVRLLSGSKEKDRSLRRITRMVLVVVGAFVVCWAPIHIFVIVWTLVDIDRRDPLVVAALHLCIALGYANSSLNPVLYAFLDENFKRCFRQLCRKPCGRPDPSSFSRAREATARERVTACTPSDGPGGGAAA
Sequence of mu opioid receptors (P35372 whole entry): as the sequence (P35372 whole entry) above
Sequence of mu-delta heteromer (P35372 whole entry): as above
Sequence of mu-delta heteromer (P41143 whole entry): as the sequence (P41143 whole entry) above

With `CN1CC[C@]23c4c5ccc(O)c4O[C@H]2[C@H](NC(=O)COCC(=O)NCCCCCCCNC(=O)COCC(=O)Nc2cccc4c6c([nH]c24)[C@@H]2Oc4c(O)ccc7c4[C@@]24CCN(CC2CC2)[C@@H](C7)[C@]4(O)C6)CC[C@@]3(O)[C@H]1C5` [MDAN-21] the “internalization of mu and delta cell-surface opioid receptors” value [1] was “did not produce significant internalization”, the “calcium release ΔRFU” value [2] was 468 RFU and the EC50 ([2]; read-out: calcium release EC50) was 412 nM. The “calcium release ΔRFU” value [3] was 420 RFU, the EC50 ([3]; read-out: calcium release EC50) was 851 nM and the antinociception [4] was “potent antinociception”. For the same compound, the physical dependence [4] was “without tolerance, physical dependence, or place preference”, the tolerance ([4]; mice) was “does not produce tolerance” and the place preference [5] was “without tolerance, physical dependence, or place preference”.
